Compound activity deposited in PubChem by several laboratories.
GSK3B inh – inhibitors of human GSK3beta kinase. GST-GSK3beta kinase, ADP-Glo luminescence, 60 min; hits give low values. activity score (negative = inhibition), % at 10 µM. 300,000 compounds, 0.038% hits;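 active = more than half of replicate wells score below -50%, meaning over 50% inhibition versus plate controls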;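 also: 0% = median DMSO wells and -100% = median GW8510 positive control wells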
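Assay system: GST-fused GSK3beta enzyme, cell-free / Medium: Tris pH 7.5 buffer with MgCl2, DTT, BSA, heparin / Also added: peptide substrate plus 25 µM ATP (final) / Compound: 10 µM single point / Timing: kinase reaction with compound 60 min at room temperature / Detection: ADP-Glo luminescence / Benchmarks: DMSO neutral wells and GW8510 at 20 µM as positive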
A1 inh – inhibitors of the anti-apoptotic protein A1, read as caspase activation. AID 2462. MEF A1-2A-BIM cells, Caspase-Glo 3/7 luminescence, 3 h; percent of clofoctol response, vehicle zero. caspase activation, % (no concentration beside the values). 330,000 compounds, 0.066% hits;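 active = over half of replicate activation scores above 10%, or exactly half above 10 with the replicate mean above 10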
procasp3 activ – procaspase-3 (human) activation. P42574. recombinant procaspase-3 D3A, Ac-DEVD-pNA absorbance 405 nm. activation, % at 8.5 µM. 330,000 compounds, 0.11% hits;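 active = activation above the mean of all tested compounds plus 3 SD, cut at about 21% in these data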;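 also: 0% = DMSO alone and 100% = DMSO wells spiked with extra 5 µM PC-3 D3A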
Target sequence (P42574 whole entry D9A/D28A/D175A): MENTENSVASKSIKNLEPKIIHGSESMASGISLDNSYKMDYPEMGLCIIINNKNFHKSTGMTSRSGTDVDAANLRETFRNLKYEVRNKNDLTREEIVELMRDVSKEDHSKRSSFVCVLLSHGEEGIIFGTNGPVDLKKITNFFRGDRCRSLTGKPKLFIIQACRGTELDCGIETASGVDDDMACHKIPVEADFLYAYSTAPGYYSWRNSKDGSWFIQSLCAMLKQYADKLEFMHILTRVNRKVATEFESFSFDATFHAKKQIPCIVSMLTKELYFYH
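Evaluation: percent activation relative to control range; Material: Procaspase-3 D3A mutant, all three cleavage aspartates alanine; Compound: single dose, 8.5 µM nominal compound, 0.8% DMSO; Replication: one well per compound; Signal: absorbance at 405 nm, 0 and 120 min; Schedule: 1 h preincubation plus 2 h reaction at 25 °C.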
GSK3A inh – inhibitors of human GSK-3 alpha kinase. ADP-Glo luminescence, 60 min. inhibition, % at 10 µM. 320,000 compounds, 0.1% hits;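 active = more than half of replicates show inhibition above 20%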;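 also: GST-tagged GSK-3 alpha with peptide substrate and 25 µM ATP; 0% = DMSO neutral wells and 100% = GW8510 positive control wells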
STK33 inh – inhibitors of human STK33 kinase; Q9BYT3; purified STK33, MBP phosphorylation, ADP-Glo luminescence; inhibition, % at 10 µM; 320,000 compounds, 0.073% hits; AID 2661;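 active = inhibition at or above 25%, using the most active replicate where run in duplicate; inactive = inhibition below 25%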
proCasp7 act – counter-screen for procaspase-3 activators: activators of human procaspase-7. P55210. recombinant procaspase-7, Ac-DEVD-pNA absorbance 405 nm; D23A/D198A/D206A triple mutant, cannot self-cleave; scale: DMSO 0, 5 µM enzyme 100. activation, % at 8.5 µM. 330,000 compounds, 0.093% hits. AID 463210;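 active = percent activation above the screen-wide mean plus 3 SD, cut at about 25% in these data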
Target sequence (P55210 whole entry D23A/D198A/D206A): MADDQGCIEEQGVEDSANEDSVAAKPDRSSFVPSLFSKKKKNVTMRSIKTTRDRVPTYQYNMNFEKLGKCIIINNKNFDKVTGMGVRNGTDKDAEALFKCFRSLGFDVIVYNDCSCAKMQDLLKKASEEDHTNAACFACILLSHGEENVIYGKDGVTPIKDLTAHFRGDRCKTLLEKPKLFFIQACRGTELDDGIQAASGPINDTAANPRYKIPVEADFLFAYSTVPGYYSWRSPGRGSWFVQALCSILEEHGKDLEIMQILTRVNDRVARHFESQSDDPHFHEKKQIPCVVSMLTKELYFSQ
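Detection: p-Nitroaniline absorbance at 405 nm, read at 0 and 120 min; system: Uncleavable procaspase-7 mutant enzyme; evaluation: % activation from two-timepoint absorbance difference, scaled to controls; times: 1 h enzyme–compound preincubation and 2 h substrate reaction, both 25 °C; buffer or medium: Zinc-free HEPES pH 7.4 with 300 mM NaCl, 0.01% Triton X-100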
Starred values were filed as active, the others as inactive. Sampled rows, rich in hits. Any-hit rate of the full collection: about 0.38%.

`Nc1cc(C(=O)O)c(N)c2c1C(=O)c1ccccc1C2=O` gave GSK3B inh -1.4, A1 inh -5.3, procasp3 activ -2.9, GSK3A inh 54.5*, STK33 inh 76.8* and proCasp7 act -8.5.
Screening Cc1ccc(Nc2nc(NCCCN3CCOCC3)nc(N)c2[N+](=O)[O-])cc1 returned GSK3B inh -1.6, A1 inh 0.1, procasp3 activ 4.6, GSK3A inh 57.5*, STK33 inh 0.5 and proCasp7 act -2.1.
Screening CC(C)n1cnc2c(Nc3cccc(F)c3)nc(NCCO)nc21 returned GSK3B inh -5.6, A1 inh 0.1, procasp3 activ -4.9, GSK3A inh -5.5, STK33 inh 0.1 and proCasp7 act 2.1.
For CN(C)CCCN(C(=O)/C=C/c1cccs1)c1nc2ccc(F)cc2s1 the results were GSK3B inh -1.5, A1 inh -0.1, procasp3 activ -3.2, GSK3A inh -2.5, STK33 inh 0.5 and proCasp7 act -5.9.
`Cc1ccc(-c2cc3nc(-c4ccccc4)cc(N4CCC5(CC4)OCCO5)n3n2)cc1` gave GSK3B inh 5.3, A1 inh -1.0, procasp3 activ -24.5, GSK3A inh -1.4, STK33 inh -0.2 and proCasp7 act -25.3.
Screening Oc1ccc2ccccc2c1N=Nc1ccccc1F returned GSK3B inh -2.4, A1 inh -1.0, procasp3 activ -5.7, GSK3A inh -1.1, STK33 inh 4.3 and proCasp7 act 8.3.
Screening COc1ccccc1Nc1nc(NCCCN(C)C)nc(N)c1[N+](=O)[O-] returned GSK3B inh -82.8*, A1 inh 0.1, procasp3 activ 13.8, GSK3A inh 94.6*, STK33 inh 7.1 and proCasp7 act -0.2.
CSc1nc2sc3c(c2c(=O)[nH]1)CCC(C)C3 (centres undefined) was read as GSK3B inh -5.8, A1 inh 0.6, procasp3 activ 3.8, GSK3A inh -2.6, STK33 inh -0.5 and proCasp7 act 9.1.
`O=C(Nc1ccsc1C(=O)NC1CC1)c1ccccc1` gave GSK3B inh -34.3, A1 inh 0.2, procasp3 activ 3.9, GSK3A inh 64.3*, STK33 inh 8.3 and proCasp7 act 10.8.
`COc1cc(/C=N/NC(=O)c2sc(N)c(C#N)c2C)ccc1O` gave GSK3B inh -45.1, A1 inh -1.1, procasp3 activ -0.4, GSK3A inh 64.9*, STK33 inh 8.8 and proCasp7 act 9.2.
Screening COC(=O)CSc1ncnc2c1sc1nc3c(cc12)COC(C)(C)C3 returned GSK3B inh -0.7, A1 inh -2.0, procasp3 activ 6.0, GSK3A inh 45.3, STK33 inh -1.2 and proCasp7 act 8.1.
COc1cc(/C=C(/C#N)C(=O)NCCc2c[nH]c3ccccc23)ccc1OCc1ccccc1F was read as GSK3B inh -0.9, A1 inh 9.4*, procasp3 activ 3.5, GSK3A inh -0.3, STK33 inh 0.5 and proCasp7 act -2.4.
Screening Cc1ccc([N+](=O)[O-])c(C(=O)N/N=C/c2cccs2)c1 returned GSK3B inh -0.7, A1 inh 0.1, procasp3 activ 5.8, GSK3A inh -1.5, STK33 inh -1.8 and proCasp7 act 6.3.
For O=C(C1CC1)N1CCN(C(c2ccccc2)c2ccccc2)CC1 the results were GSK3B inh -2.7, A1 inh 0.1, procasp3 activ 0.4, GSK3A inh 0.2, STK33 inh 0.2 and proCasp7 act -3.1.
O=S(=O)(c1ccc(SCc2cccc(Cl)c2)nc1)N1CCCC1 was read as A1 inh 0.8, procasp3 activ 0.9, GSK3A inh -2.2, STK33 inh -2.3 and proCasp7 act 9.0.
`Cc1ccccc1NC(=O)COC(=O)/C=C/c1cn(-c2ccccc2)nc1-c1cccnc1` gave GSK3B inh 2.0, A1 inh 0.8, procasp3 activ 0.8, GSK3A inh 3.0, STK33 inh -1.1 and proCasp7 act 6.1.
O=C(Nc1nc2ccccc2[nH]1)c1ccc(Br)o1 was read as GSK3B inh -0.6, A1 inh -6.0, procasp3 activ -5.4, GSK3A inh 0.1, STK33 inh 60.1* and proCasp7 act -2.2.
O=C(NCc1cccc(OC(F)(F)F)c1)c1cccc2c1C(=O)c1ccc(-c3ccc(F)cc3OCc3ccccc3)cc1S2(=O)=O was read as A1 inh 1.1, procasp3 activ 8.0, GSK3A inh -2.8, STK33 inh -0.9 and proCasp7 act 8.8.
For CCCCNC(=O)c1ccc(/C=C2\Oc3ccccc3N(C)C2=O)cc1 the results were GSK3B inh 5.8, A1 inh -0.6, procasp3 activ -5.1, GSK3A inh 6.2, STK33 inh -1.3 and proCasp7 act -25.4.
For COc1ccc(-c2ccc3c(c2)S(=O)(=O)c2cccc(C(=O)NCc4cccc(OC(F)(F)F)c4)c2C3=O)cc1OC the results were A1 inh 38.7*, procasp3 activ 3.5, GSK3A inh 2.4, STK33 inh -1.0 and proCasp7 act -8.4.
Screening CC1CCN(C(c2cccs2)c2nnnn2Cc2ccccc2)CC1 (centres undefined) returned GSK3B inh -1.9, A1 inh 0.3, procasp3 activ -7.7, GSK3A inh 1.8, STK33 inh -1.1 and proCasp7 act 3.7.
Screening Cc1cccc(NC(=O)CSCC(=O)Nc2cccc3ncccc23)c1 returned GSK3B inh 6.9, A1 inh -0.3, procasp3 activ 1.5, GSK3A inh -2.5, STK33 inh 0.2 and proCasp7 act 10.2.
Cc1ccc(S(=O)(=O)CCSc2n[nH]c(=O)n2-c2ccc3c(c2)OCCO3)cc1 was read as GSK3B inh -28.9, A1 inh -0.2, procasp3 activ 3.6, GSK3A inh 76.8*, STK33 inh 0.7 and proCasp7 act 13.2.
`Cc1[nH]nc2c1C(c1cccc(O)c1)C1=C(CC(C)(C)CC1=O)N2` (centres undefined) gave GSK3B inh -91.8*, A1 inh -0.3, procasp3 activ -1.6, GSK3A inh 96.5*, STK33 inh 0.3 and proCasp7 act 8.9.
`COc1cc2c(cc1OC)CN(C(=O)C(CCSC)NS(=O)(=O)c1ccc(C)cc1)CC2` (centres undefined) gave GSK3B inh 0.7, A1 inh 1.4, procasp3 activ 5.3, GSK3A inh -1.5, STK33 inh -0.3 and proCasp7 act -6.3.
For Cc1occc1C(=O)N/N=C/c1ccc(N(C)C)cc1 the results were GSK3B inh -26.7, A1 inh 0.0, procasp3 activ -3.3, GSK3A inh 30.4, STK33 inh 28.5* and proCasp7 act 1.8.
Screening COc1ccc(C2CC(c3ccc4ccccc4c3OC(C)=O)=NN2C(C)=O)cc1 (centres undefined) returned GSK3B inh 0.6, A1 inh 0.1, procasp3 activ -5.8, GSK3A inh -0.4, STK33 inh -1.2 and proCasp7 act 5.2.
